In paper PMC12318036 (Nature Communications, 2025):

How the values were obtained:
tumor vessels [1] = assay: Two-photon vasoconstriction assay of tumor vessels exposed to U46619; assay type: in vivo, mouse; conditions: MC-38-luc-LM3 orthotopic tumor, two-photon microscopy, U46619 10 min; n = 6
tumor vessels [2] = assay: Intravital imaging of RBC velocity and vessel diameter change post-U46619; assay type: in vivo, mouse; conditions: n = 6
Outline: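 Tumor-bearing mice received FITC-dextran i.v. before imaging. The exposed tumor was viewed with a 4× objective. A rapid line scan (735 lines per second) bisected the central axis of the capillary lumen, so that moving RBCs appeared as oblique shadows. Blood velocity was derived as Δx/Δt.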

[3] = test system: intracellular calcium of TPCs; assay: Intravital GCaMP6 calcium imaging in TPCs treated with U46619; assay type: in vivo, mouse; conditions: PC^lin-KO-GCaMP6 mice compared with PC^lin-GCaMP6 mice; n = 6
[4] = test system: L-type calcium channel in TPCs; assay: Calcium imaging; assay type: cell-based, human; conditions: H89 2HCl 10 μM; Fluo-4AM; n = 3
TPCs = assay: Cell; assay type: cell-based, human; conditions: forskolin, then H89 2HCl (10 μM), then (S)-(-)-Bay K8644 (10 μM); F-actin, p-MLC2^Ser15, collagen contraction; n = 3
Outline: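 A commercial collagen gel contraction kit was used. Harvested pericytes (5 × 10^6) were mixed 1:4 v/v with collagen solution and polymerised at 37 °C for 1 h. Medium was then added over each lattice and gels were incubated for 2 days. Gel size (contraction index) was measured at 48 h by image analysis.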

Row | Compound | change of capillary diameter after U46619 treatment, PC^lin mice (tumor vessels [1]) | reduction of capillary diameter after U46619 treatment, PC^lin-KO mice (tumor vessels [1]) | tumor blood velocity after exposure to U46619, PC^lin-KO mice (tumor vessels [2]; compared with before treatment) | vascular diameter after exposure to U46619, PC^lin-KO mice (tumor vessels [2]; compared with before treatment) | tumor blood velocity and vascular diameter before and post-treatment with U46619, PC^lin mice (tumor vessels [2]) | response of intracellular Ca^2+ of TPCs to U46619 [3] | calcium currents in TPCNM^NKX2-3+siPDE1C [4] | forskolin-increased calcium currents in TPCLM^siNKX2-3+PDE1C [4] | contraction of TPCLM^gNKX2-3+PDE1C (TPCs)
1 | CCCCC[C@H](O)/C=C/[C@@H]1[C@@H](C/C=C\CCCC(=O)O)[C@H]2CO[C@@H]1C2 [U46619, 9,11-dideoxy-9α,11α-methanoepoxy prostaglandin F2α] | no obvious change | ~ 20% | significantly decreased | significantly decreased | no significant difference | significantly increased |  |  | 
2 | Cl.Cl.O=S(=O)(NCCNC/C=C/c1ccc(Br)cc1)c1cccc2cnccc12 [H89 2HCl] |  |  |  |  |  |  | reduced calcium currents | reversed | suppressed
